From PubChem
H69AR inhibit: blocks growth of human H69AR lung tumor cells; H69AR lung tumor viability, ATP luminescence, 72 h; active compounds read low; viability, % at 10 µM; hit rate 6% among 85,000; AID 598;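 active = viability at or below 40%; inactive = viability above 40%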;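 note: multidrug resistant small cell line overexpressing MRP-1 efflux transporter; 100% = mean luminescence of untreated control wells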
HUVEC inhibit: blocks proliferation of human endothelial cells | viability, % at 10 µM (by protocol) | hit rate 1.1% among 86,000 | AID 648 | HUVEC proliferation, CellTiter-Glo luminescence, 72 h; active compounds read low;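 active = viability at or below 30%; inactive = viability above 30%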;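 note: 100% = median luminescence of DMSO-only cell control wells on each plate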
Fibroblast inh: blocks proliferation of human lung fibroblasts; LL 47 human lung fibroblast viability, ATP luminescence; active compounds read low; viability, % at 10 µM; hit rate 1.1% among 85,000;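 active = viability at or below 50% in the single dose screen; inactive = viability above 50%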;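 note: compound exposure lasted 72 h before the ATP readout; 100% = median luminescence of untreated cell-only wells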
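Signal: luminescent ATP detection, CellTiter-Glo; assay system: LL 47 human lung fibroblasts; input: 1,150 cells/well; incubation: overnight cell rest, 72 h compound treatment at 37 °C; measure: % viability versus median cells-only luminescence; medium: IMEM growth medium with 15% fetal bovine serum; dosing: compound addition at 0.1% DMSO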
Ecoli WT expand: growth inhibitors of E. coli BW25113 wild type | growth inhibition, % at 100 µM | AID 710 | OD600 absorbance | hit rate 0.15% among 98,000;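 active = growth inhibition above about 50% at one test dose, limit read from the data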;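 note: growth measured after 20 h incubation at 37 °C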
tolC growth inh: E. coli tolC mutant growth inhibition. AID 573. E. coli BW25113 tolC mutant growth, OD615. hit rate 2.2% among 65,000. growth inhibition, % at 10 µM (by protocol);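 active = growth inhibition at or above a cutoff equal to the mean over every tested compound plus 3 SD, cut at about 60% in these data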;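 note: growth measured after 20 h incubation at 37 °C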
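signal = optical density read at 615 nm | test system = E. coli ΔtolC::kan strain BW25113 | timing = 20 h compound exposure of bacteria at 37 °C | buffer or medium = LB medium plus 50 µg/mL kanamycin | compound dosing = 10 µM final, single dose | evaluation = % inhibition of E. coli growth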
Jurkat viability: cytotoxic compounds reducing Jurkat cell viability. Jurkat E6.1 viability, ATP luminescence, 48 h. inhibition, % at 4 µM. hit rate 1.2% among 56,000;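 active = inhibition above the mean inhibition of all tested compounds plus 3 SD, cut at about 28% in these data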
* hit, by the source's call; . = no result shown. Only some compounds are listed: those with a hit (about 6.4% of all), similar ones and a draw of the others.

SMILES | H69AR inhibit | HUVEC inhibit | Fibroblast inh | Ecoli WT expand | tolC growth inh | Jurkat viability
Cc1ccc(-n2c(=O)[nH]c3cc(C(=O)NC4CCN(Cc5ccccc5)CC4)ccc3c2=O)cc1 | . | . | . | -1.0 | . | .
CC1=C(C)CS(=O)N(S(=O)(=O)c2ccccc2)C1 (configuration not stated) | 1.8* | 73.9 | 39.5* | -11.0 | . | .
COc1ccc(OC)c(Nc2nc(-c3sc(C)nc3C)cs2)c1 | 25.6* | 58.3 | 94.5 | -14.0 | 6.9 | -4.5
O=C(CSc1nc2nc(-c3cccs3)cc(C(F)(F)F)c2c(=O)[nH]1)NCc1ccco1 | . | . | . | -13.0 | 91.2* | 9.5
Cn1c(NCC(O)c2ccccc2)nc2c1c(=O)n(Cc1ccc(Cl)c(Cl)c1)c(=O)n2C (configuration not stated) | 12.7* | 48.0 | 89.8 | . | 9.0 | .
CC(=O)Nc1nc(COc2ccccc2)cs1 | 89.7 | 74.3 | 88.6 | 12.0 | 7.0 | 9.8
O=C1C2C3C=CC(C3)C2C(=O)N1CNc1ccc(O)cc1 (configuration not stated) | 28.9* | 98.9 | 102.3 | 2.0 | 3.0 | 24.2
Clc1cccc(-c2ccc(/C=N/n3cnnc3)o2)c1Cl | 106.0 | 9.8* | 89.5 | . | . | .
Cc1cn(C2CC3OCC3O2)c(=O)[nH]c1=O (configuration not stated) | 97.0 | 90.2 | 98.5 | 1.0 | -9.1 | -1.6
O=C(Nc1nc(COc2ccccc2)cs1)C1CCC1 | 96.6 | 94.1 | 96.0 | . | . | .
COc1ccc(NC(=O)CN2CCN(CC(=O)Nc3ccccc3Cl)CC2)cc1Cl | 23.8* | 80.7 | 91.3 | -1.0 | 7.1 | -3.5
O=C(c1cc(C2CC2)on1)N1CCN(C(c2ccccc2)c2ccccc2)CC1 | . | . | . | -4.0 | 65.1* | -5.7
COc1ccc(OC)c(NC(=O)CSc2nnc(Cn3nnc4ccccc43)n2C)c1 | 100.4 | 101.0 | 99.0 | 4.0 | . | .
CC(=O)C(=[N+]=[N-])C(=O)NCc1ccccc1 | 83.5 | 100.5 | 99.3 | 3.0 | 13.3 | .
COc1cccc(OC)c1-c1nn2c(-c3cc(-c4ccccc4)n[nH]3)nnc2s1 | . | . | . | -1.0 | 9.8 | 66.0*
C=C(CC)C(=O)c1ccc(OCC(=O)O)c(Cl)c1Cl | 11.9* | 57.3 | 59.5 | . | 9.8 | .
O=S(=O)(NCc1ccncc1)c1ccc(Br)s1 | 97.7 | 77.2 | 97.9 | 11.0 | -7.3 | 93.6*
NC(=O)C1CCN(C(=O)OCc2ccccc2)CC1 | . | . | . | 1.0 | . | .
COc1ccccc1CN(Cc1cc2cc(C)ccc2[nH]c1=O)Cc1nnnn1Cc1ccco1 | 37.7* | 90.9 | 88.7 | -16.0 | 21.5 | 7.8
O=C1C(Cl)=C(NCCCO)C(=O)c2ccccc21 | 7.4* | 96.2 | 103.5 | 17.0 | . | .
O=C(Nc1ccccc1)c1ccc(-c2ccc(Br)cc2)o1 | 69.0 | 73.5 | 106.5 | . | . | .
Cc1ccc2cc(C3C(C#N)=C(N)Oc4c3ccc3cccnc43)c(=O)[nH]c2c1 (configuration not stated) | 37.0* | 80.0 | 50.6 | -10.0 | . | .
Cc1ccc(-c2cc(-c3ccccc3Cl)[nH]n2)c(O)c1 | 1.9* | 36.2 | 66.2 | 13.0 | 17.0 | 3.0
O/N=C(\c1ccc(Cl)cc1)c1cc2ccccc2o1 | 1.9* | 42.7 | 86.1 | -3.0 | 97.5* | 10.9
CN1CCN(c2nc(NCCOC34CC5CC(CC(C5)C3)C4)nc(OCC(F)(F)F)n2)CC1 | 1.9* | 9.5* | 56.2 | 5.0 | 4.0 | 10.5
SMILES | H69AR inhibit | HUVEC inhibit | Fibroblast inh | Ecoli WT expand | tolC growth inh | Jurkat viability
CC(C)(C)c1nnc2sc(SCC(=O)N3CCCc4ccccc43)nn2c1=O | 16.9* | 67.8 | 77.6 | 2.0 | 35.2 | 8.8
CC(=O)Nc1ccc(S(=O)(=O)n2cnc3ccccc32)cc1 | 99.8 | 102.2 | 97.2 | -2.0 | . | .
Cc1ccc(S(=O)(=O)N2CCN(S(=O)(=O)c3ccc(C)cc3)C2c2ccccc2)cc1 | 90.3 | 99.9 | 90.3 | -20.0 | . | .
CC(=O)Nc1coc2ccc(Br)cc12 | 78.9 | 82.2 | 109.8 | 23.0 | . | -0.1
Cc1cccnc1NC(=O)c1ccccc1NC(=O)C(C)(C)C | 101.8 | 102.6 | . | . | . | .
N#Cc1c(NC(=O)CSc2ncnc3sccc23)oc(-c2ccco2)c1-c1ccco1 | 63.1 | 96.8 | 94.9 | -9.0 | 39.1 | -5.1
O=C(O)c1ccc(N2Cc3ccccc3C2)cc1O | . | . | . | -10.0 | . | .
CCOc1ccc(S(=O)(=O)Nc2cc(OC)ccc2OC)cc1 | 22.9* | 49.7 | 100.1 | -1.0 | 22.6 | 95.5*
CCOC(=O)C1CCCN(C(=O)C2CCN(S(=O)(=O)CC)CC2)C1 (configuration not stated) | 88.2 | 100.8 | 104.0 | -1.0 | -14.3 | 1.1
CCOc1cc(/C=N/NC(=O)Cn2nc([N+](=O)[O-])cc2C)cc(Br)c1OCc1ccccc1C | 0.6* | 3.6* | 5.9* | -3.0 | . | .
COc1cc(S(=O)(=O)N2CCN=C2c2ccccc2)ccc1F | 23.1* | 65.5 | 92.4 | 0.0 | -3.9 | -9.6
CCOc1cc(C#N)c(NC(=O)c2cccnc2Cl)cc1OCC | 95.8 | 104.0 | 97.9 | 4.0 | . | .
O=C(Oc1cccc2cccnc12)c1ccco1 | 1.5* | 64.3 | 5.2* | . | . | .
O=C(Oc1cccc2cccnc12)c1ccc2c(c1)OCCO2 | 29.1* | 99.6 | 3.2* | 13.0 | 14.9 | -4.0
Cc1cccc(C)c1OCCCCc1c(C)n[nH]c1C | 101.2 | 91.9 | 95.9 | 5.0 | 49.3 | 14.9
CC1Cc2ccccc2N1C(=O)CSc1nnc2n1C(C)(C)Cc1ccccc1-2 (configuration not stated) | 80.0 | 91.0 | 106.7 | -3.0 | 23.1 | -0.3
Cc1ccc(/C(N)=N/OC(=O)c2ccco2)cc1 | 75.6 | 83.5 | 98.5 | . | . | .
CCOc1ccc(S(=O)(=O)Nc2cc(OC)c(OC)cc2C(=O)O)cc1 | . | . | . | -12.0 | . | .
CCCCOc1ccccc1Cn1c(=O)oc2ccc(C)cc21 | . | . | . | -1.0 | 69.9* | -5.9
COc1cccc(-c2nc(-c3ccc(NC(=O)Cc4ccccc4OC)cc3)no2)c1 | 107.0 | 100.6 | 97.2 | 1.0 | 7.0 | 9.4
Cc1cc(C(=O)OCc2nc3ccccc3s2)c(C)o1 | 65.3 | 110.3 | 96.0 | 1.0 | 100.0* | 0.5
[O-][n+]1onc2c3cc(-c4ccccc4)nnc3ccc21 | 17.1* | 90.9 | 85.7 | 2.0 | . | .
NC(=O)CSc1nnc(C2CC2)n1-c1ccccc1 | 83.0 | 82.9 | 91.9 | 1.0 | . | .
Cc1cccc(N(CC(=O)N/N=C/c2cc([N+](=O)[O-])ccc2Cl)S(C)(=O)=O)c1C | . | . | . | -1.0 | . | .
CCOc1cc(C2NC(=O)NC(C)=C2C(C)=O)cc(Cl)c1OCC(=O)O (configuration not stated) | 102.4 | 102.5 | 103.4 | -3.0 | . | .
CCCCCn1c(C(C)NC(=O)CCC)nc2ccccc21 (configuration not stated) | 84.5 | 103.7 | 95.0 | -3.0 | -9.9 | 0.8
O=C(Nc1nnc(-c2ccc3c(c2)OCCO3)o1)c1ccc(Cc2ccccc2)cc1 | 37.0* | 9.6* | 89.0 | -1.0 | 100.0* | -21.0
